Activity calls are given as the source filed them. The rule behind the calls is not given here.
Assays:
HepG2 [1] = test: Cell cycle arrest in human HepG2 cells assessed as G1 phase accumulation at 0.125 uM after 48 hrs by propidium iodide staining based flow cytometry (reference value: 32.74%); format: functional
Method in brief: (§1)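 HepG-2 cells were plated and grown 24 h at 37 °C, then treated 48 h at 0, 0.0625, 0.125 or 0.25 µM, with 0.1% DMSO as control. Cells were fixed overnight in 70% ethanol at 4 °C, treated with RNase A and stained with propidium iodide. DNA content was measured by flow cytometry to give cell-cycle phase distribution.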

HepG2 [2] = test: Induction of apoptosis in human HepG2 cells assessed as necrotic cells at 0.125 uM after 48 hrs by Annexin V-APC/7-AAD staining based flow cytometry (reference value: 2.40%); format: functional
[3] = Drug metabolism in human HepG2 cells assessed as NO release by measuring nitrite formation at 100 uM after 1 hr by Griess assay; format: ADME, cell-based; details: hepg2, 1 h
Method in brief: (§2)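 HepG-2 or L-02 cells were exposed to 100 µM of each compound for 60 min and then harvested. Lysates were mixed with Griess reagent for 10 min at 37 °C and absorbance was read at 550 nm. NO release is expressed as nitrite, reported as mean ± SD of three independent experiments.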

HepG2 [4] = test: Induction of apoptosis in human HepG2 cells assessed as late apoptotic cells at 0.125 uM after 48 hrs in presence of hemoglobin by Annexin V-APC/7-AAD staining based flow cytometry (reference value: 3.36%); format: functional
HepG2 [5] = test: Induction of apoptosis in human HepG2 cells assessed as cell population with mitochondrial membrane potential loss at 0.0625 uM measured after 48 hrs by JC-1 staining based flow cytometry (reference value: 1.49%); format: functional
Method in brief: (§3)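 HepG-2 cells were exposed 48 h to 0.0625, 0.125 or 0.25 µM or to vehicle, then washed in PBS and stained with JC-1 in the dark. Red aggregate versus green monomer fluorescence was measured by flow cytometry to give the percentages of cells with healthy versus collapsed mitochondrial membrane potential.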

HepG2 [6] = test: Induction of apoptosis in human HepG2 cells assessed as cell population with intact mitochondrial membrane potential at 0.25 uM measured after 48 hrs by JC-1 staining based flow cytometry (reference value: 98.51%); format: functional; method in brief: as §3
HepG2 [7] = test: Cell cycle arrest in human HepG2 cells assessed as G1 phase accumulation at 0.0625 uM after 48 hrs in presence of hemoglobin by propidium iodide staining based flow cytometry (reference value: 52.93%); format: functional
HepG2 [8] = test: Upregulation of caspase 3 level in human HepG2 cells up to 0.25 uM after 48 hrs by Western blot method; format: functional, cell-based
HepG2 [9] = test: Induction of apoptosis in human HepG2 cells assessed as viable cells at 0.0625 uM after 48 hrs by Annexin V-APC/7-AAD staining based flow cytometry (reference value: 91.07%); format: functional; details: HepG2, 48 h, read-out: Activity
HepG2 [10] = test: Cell cycle arrest in human HepG2 cells assessed as G1 phase accumulation at 0.125 uM after 48 hrs in presence of hemoglobin by propidium iodide staining based flow cytometry (reference value: 52.93%); format: functional
HepG2 [11] = test: Induction of apoptosis in human HepG2 cells assessed as early apoptotic cells at 0.0625 uM after 48 hrs by […] based flow cytometry (reference value: 3.18%); format: functional
HepG2 [12] = test: Cell cycle arrest in human HepG2 cells assessed as G1 phase accumulation at 0.25 uM after 48 hrs in presence of hemoglobin by propidium iodide staining based flow cytometry (reference value: 52.93%); format: functional
HepG2 [13] = test: Induction of mitochondrial membrane potential loss in human HepG2 cells measured after 48 hrs by JC-1 staining based flow cytometry; format: functional, cell-based
Method in brief: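 After 48 h exposure to 0.0625, 0.125 or 0.25 mM (so in the source) or vehicle, HepG-2 cells washed in PBS and stained with JC-1 in the dark. Flow cytometry scored cells with healthy (red aggregate) versus collapsed (green monomer) mitochondrial membrane potential.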

HepG2 [14] = test: Induction of apoptosis in human HepG2 cells assessed as early apoptotic cells at 0.25 uM after 48 hrs by […] based flow cytometry (reference value: 3.18%); format: functional
HepG2 [15] = test: Cell cycle arrest in human HepG2 cells assessed as S phase accumulation at 0.125 uM after 48 hrs by propidium iodide staining based flow cytometry (reference value: 43.88%); format: functional; method in brief: as §1
HepG2 [16] = test: Induction of apoptosis in human HepG2 cells after 48 hrs by […]; format: functional, cell-based
HepG2 [17] = test: Cell cycle arrest in human HepG2 cells assessed as G2 phase accumulation at 0.25 uM after 48 hrs in presence of hemoglobin by propidium iodide staining based flow cytometry (reference value: 10.67%); format: functional
HepG2 [18] = test: Downregulation of HO-2 expression in human HepG2 cells after 24 hrs by protein array assay; format: functional, cell-based
Method in brief: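 Lysates from HepG-2 cells treated 24 h were incubated overnight at 4 °C on a membrane array of 35 apoptosis-related proteins. A biotinylated detection antibody cocktail was then applied for 1 h at room temperature. Relative expression was read from chemiluminescent spots by densitometry.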

HepG2 [19] = test: Induction of apoptosis in human HepG2 cells assessed as late apoptotic cells at 0.0625 uM after 48 hrs by […] based flow cytometry (reference value: 3.36%); format: functional
HepG2 [20] = test: Downregulation of Bcl-2 level in human HepG2 cells up to 0.25 uM after 48 hrs by Western blot method; format: functional, cell-based
Method in brief: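 HepG-2 cells were exposed 48 h to 0, 0.0625, 0.125 or 0.25 µM and lysed on ice for 20 min. Equal protein loads were run on 12% SDS-PAGE and transferred to PVDF. Membranes were probed overnight at 4 °C with primary antibodies, then with HRP-conjugated secondaries, and detected by ECL chemiluminescence.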

HepG2 [21] = test: Upregulation of total Cyt c level in human HepG2 cells up to 0.25 uM after 48 hrs by Western blot method; format: functional, cell-based
HepG2 [22] = test: Induction of apoptosis in human HepG2 cells assessed as late apoptotic cells at 0.25 uM after 48 hrs by […] based flow cytometry (reference value: 3.36%); format: functional
HepG2 [23] = test: Cell cycle arrest in human HepG2 cells assessed as S phase accumulation at 0.25 uM after 48 hrs by propidium iodide staining based flow cytometry (reference value: 43.88%); format: functional; method in brief: as §1
HepG2 [24] = test: Cell cycle arrest in human HepG2 cells assessed as S phase accumulation at 0.0625 uM after 48 hrs by propidium iodide staining based flow cytometry (reference value: 43.88%); format: functional; method in brief: as §1
[25] = Drug metabolism in human L02 cells assessed as NO release by measuring nitrite formation at 100 uM after 1 hr by Griess assay; format: ADME, cell-based; details: l02, 1 h; method in brief: as §2
HepG2 [26] = test: Induction of apoptosis in human HepG2 cells assessed as chromatin condensation at 0.0625 to 0.25 uM measured after 48 hrs by Hoechst 33258 staining based fluorescent microscopic analysis; format: functional, cell-based
Method in brief: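 After 48 h exposure to 0.0625, 0.125 or 0.25 µM, or to 0.1% DMSO vehicle, HepG-2 cells were stained with Hoechst 33258. Nuclear morphology, including chromatin condensation and fragmentation, was inspected by fluorescence microscopy.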

HepG2 [27] = test: Induction of apoptosis in human HepG2 cells assessed as necrotic cells at 0.0625 uM after 48 hrs by Annexin V-APC/7-AAD staining based flow cytometry (reference value: 2.40%); format: functional

**Q.** With C[C@H]1CCC/C=C/[C@@H]2C[C@H](OC(=O)CCCC(=O)OCCOc3no[n+]([O-])c3S(=O)(=O)c3ccccc3)C[C@H]2[C@H](OC(=O)CCCC(=O)OCCOc2no[n+]([O-])c2S(=O)(=O)c2ccccc2)/C=C/C(=O)O1 as the molecule, how does the Activity (HepG2 [1]) read?
**A.** Its Activity is 31.78%.

**Q.** What about the Activity (HepG2 [2]) of the same molecule?
**A.** Its Activity is 2.4%.

**Q.** What about the Drug metabolism [3] of the same molecule?
**A.** Its Drug metabolism is 98.5 µM.

**Q.** What about the Activity (HepG2 [4]) of the same molecule?
**A.** Its Activity is 9.87%.

**Q.** What about the Activity (HepG2 [5]) of the same molecule?
**A.** Its Activity is 16.58%.

**Q.** And the Activity (HepG2 [6])?
**A.** Its Activity is 39.86%.

**Q.** What about the Activity (HepG2 [7]) of the same molecule?
**A.** The Activity was 68.06%.

**Q.** What about the Activity (HepG2 [8]) of the same molecule?
**A.** The Activity was “Active”.

**Q.** And the viability at 0.0625 µM (HepG2 [9])?
**A.** Its viability at 0.0625 µM is 82.1%.

**Q.** And the Activity (HepG2 [10])?
**A.** The Activity was 63.24%.

**Q.** What about the Activity (HepG2 [11]) of the same molecule?
**A.** The Activity was 3.1%.

**Q.** What about the Activity (HepG2 [12]) of the same molecule?
**A.** The Activity was 72.34%.

**Q.** What about the Activity (HepG2 [13]) of the same molecule?
**A.** Its Activity is “Dose-dependent effect”.

**Q.** And the Activity (HepG2 [14])?
**A.** Its Activity is 15.03%.

**Q.** What about the Activity (HepG2 [15]) of the same molecule?
**A.** The Activity was 51.22%.

**Q.** What about the Activity (HepG2 [16]) of the same molecule?
**A.** Its Activity is “Dose-dependent effect”.

**Q.** What about the Activity (HepG2 [17]) of the same molecule?
**A.** Its Activity is 5.3%.

**Q.** What about the Activity (HepG2 [18]) of the same molecule?
**A.** The Activity was “Active”.

**Q.** And the Activity (HepG2 [19])?
**A.** The Activity was 11.76%.

**Q.** What about the Activity (HepG2 [20]) of the same molecule?
**A.** The Activity was “Active”.

**Q.** And the Activity (HepG2 [21])?
**A.** Its Activity is “Active”.

**Q.** And the Activity (HepG2 [22])?
**A.** Its Activity is 40.21%.

**Q.** What about the Activity (HepG2 [23]) of the same molecule?
**A.** The Activity was 72.16%.

**Q.** And the Activity (HepG2 [24])?
**A.** Its Activity is 48.2%.

**Q.** And the Drug metabolism [25]?
**A.** Its Drug metabolism is 22.4 µM.

**Q.** And the Activity (HepG2 [26])?
**A.** The Activity was “Active”.

**Q.** And the Activity (HepG2 [27])?
**A.** The Activity was 3%.

From ChEMBL document CHEMBL4138082 (Eur J Med Chem, 2017)
